Laboratory results published in publication PMC5061631 (Cell metabolism, 2016).

How the values were obtained:
[1] = test system: H9c2 rat cardiomyoblasts; assay: ER stress protection assay: caspase 3/7 activation by tunicamycin; type: cell-based; conditions: H9c2 cells, 0.5 µg/ml tunicamycin, 24 hr
Outline: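 H9c2 cardiomyoblasts were seeded at 8,000 cells/well and grown 24 hr in DMEM with 10% FBS. Test compound or 1% DMSO vehicle was added, then 0.5 µg/ml tunicamycin 15 min later. After a further 24 hr, caspase 3/7 activity was read by luminescence. Background from cells without tunicamycin was subtracted, and values were normalised to vehicle-treated tunicamycin-exposed cells.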

[2] = test system: perfused mouse heart; assay: Langendorff-perfused heart model of ischemia-reperfusion injury; conditions: 1.6 µM for 5 min at reperfusion
Outline: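 Mouse hearts were excised under tribromoethanol anaesthesia and perfused retrogradely at 4 ml/min in modified Krebs-Henseleit buffer with glucose, palmitate/BSA, lactate and pyruvate. After 20 min equilibration, hearts had 25 min global no-flow ischaemia and 60 min reperfusion. Test compound (1.6 µM) or 0.05% DMSO was infused for 5 min at reperfusion onset. Rate × developed pressure was normalised to pre-ischaemic baseline, infarct area was measured by TTC in 4–6 slices, and n = 6 per group.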

[3] = test system: intestinal stem cells; assay: In vivo stem cell proliferation assays in Drosophila intestine; parameters: species or system Drosophila melanogaster; conditions: dietary, 800 nM; 50 µM tunicamycin
Outline: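 Tunicamycin model: w;esgGal4,UAS-GFP virgins were crossed to Oregon Red males. Six-day-old offspring were starved 4 hr, fed 24 hr on 5% sucrose with 0.8% DMSO plus test compound, starved 1 hr, then given the same food with 50 µM tunicamycin for 24 hr. Adult female intestines were fixed and immunostained for phospho-histone H3, and positive cells were counted manually.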

[4] = test system: site IQ of mitochondrial respiratory complex I; type: biochemical, rat; conditions: for IC50: read-out: IC50 against superoxide-H2O2 production from site IQ, isolated rat skeletal muscle mitochondria
Outline: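 Freshly isolated rat skeletal muscle mitochondria, in the high-throughput screen run in 1,536-well format with library compounds at 10 µM. H2O2 was detected by Amplex UltraRed, which horseradish peroxidase oxidises to fluorescent resorufin. Data were normalised to the plate median signal, and rotenone was included on every plate as the positive site IQ inhibitor.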

[5] = test system: site IQ; conditions: ref Orr et al., 2013; cited from earlier work

Row | SMILES | caspase 3/7 activation by tunicamycin [1] | post-ischemic recovery of cardiac function (rate × pressure product) ([2]; 25 min ischemia) | infarct size ([2]; TTC staining) | suppression of tunicamycin-induced increase in mitotic marker phospho-histone H3 [3] | IC50 [4] [nM] | concentrations with off-target effects [5] [µM] | inhibition of the fluorescent signal (positive inhibitor of site IQ) ([4]; plate control in screen) [%]
1 | CC(=O)Nc1cccc(NC(=O)C(=O)NCCc2sc(-c3ccc(C)cc3)nc2C)c1 [S1QEL1.1] | strongly attenuated caspase activation | significantly improved | small but significant decrease | up to 45% | 70 | – | –
2 | O=[N+]([O-])c1ccc(Oc2ccc(S(=O)(=O)NC3CCCCC3)cc2)cc1 [CN-POBS, N-cyclohexyl-4-(4-nitrophenoxy) benzenesulfonamide] | – | – | – | – | – | > 10 | –
3 | CCCCC1CCC(C(=O)NCCS(=O)(=O)N2CCN(c3cccc(Cl)c3)CC2)CC1 (stereo not shown) [S1QEL2.2] | also did so at higher concentrations | – | – | up to 45% | 1500 | – | –
4 | C=C(C)[C@H]1Cc2c(ccc3c2O[C@@H]2COc4cc(OC)c(OC)cc4[C@@H]2C3=O)O1 [Rotenone, reference compound] | – | – | – | – | – | – | > 85
